Publication PMC8905529 (RSC Chemical Biology, 2022)
Where a SMILES comes first, the peptide text is derived from it. [ ]: non-standard residue; d: D form. Cha = N[C@@H](CC1CCCCC1)C(=O)O; hLeu = CC(C)CC[C@H](N)C(=O)O

Experiments:
ComD1 receptor [1] = biological target: T1, ComD1 receptor (Streptococcus pneumoniae serotype 2, UniProt A0A0H2ZM50); assay: β-galactosidase competitive inhibition reporter assay, D39pcomX::lacZ; assay type: cell-based
T1 sequence (A0A0H2ZM50 1-441): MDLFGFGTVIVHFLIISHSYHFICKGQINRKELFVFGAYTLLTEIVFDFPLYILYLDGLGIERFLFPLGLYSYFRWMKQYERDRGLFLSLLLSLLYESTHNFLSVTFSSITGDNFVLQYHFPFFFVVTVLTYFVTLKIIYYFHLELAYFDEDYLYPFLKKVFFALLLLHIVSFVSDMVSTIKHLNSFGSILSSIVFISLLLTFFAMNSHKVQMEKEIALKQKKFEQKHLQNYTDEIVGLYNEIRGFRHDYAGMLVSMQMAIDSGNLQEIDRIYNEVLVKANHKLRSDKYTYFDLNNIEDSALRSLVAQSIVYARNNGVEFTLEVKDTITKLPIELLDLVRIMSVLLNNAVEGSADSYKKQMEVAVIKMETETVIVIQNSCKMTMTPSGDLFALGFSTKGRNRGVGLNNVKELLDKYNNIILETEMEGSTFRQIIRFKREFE
Procedure, shortened: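 Early-exponential D39pcomX::lacZ in THY (OD600 0.30–0.35) was incubated 30 min at 37 °C. Cells were then Triton X-100-lysed and given ONPG (0.4 mg mL−1) for 3 h at 37 °C, quenched with sodium carbonate, and read at OD420/550 for Miller units.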

chymotrypsin = assay: Enzymatic; assay type: in vitro ADME; settings: chymotrypsin in PBS, pH 7.4
Procedure, shortened: (§1)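 Test peptide at 0.33 mM final in PBS (pH 7.4) with trypsin or chymotrypsin at 0.05 μg mL−1 final. Incubated at 37 °C with shaking (200 rpm) for 24 h. Fragments were identified by MALDI-TOF MS and ESI-TOF LC-MS.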

trypsin = assay: Enzymatic; assay type: in vitro ADME; settings: trypsin in PBS, pH 7.4
Procedure, shortened: as §1

ComD1 receptor [2] = biological target: T1, ComD1 receptor; assay: β-galactosidase activation reporter assay, D39pcomX::lacZ; assay type: cell-based
Procedure, shortened: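 D39pcomX::lacZ was grown on THY agar (5% horse serum, 4 μg mL−1 chloramphenicol), then in THY overnight, diluted 1:50 and grown to OD600 0.30–0.35. […] After 30 min at 37 °C, cells were lysed with Triton X-100 and given ONPG (0.4 mg mL−1, pH 7.0) for 3 h. Reads: OD420/550, Miller units; EC50 by nonlinear regression.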

Row | SMILES | IC50 (ComD1 receptor [1]) [nM] | half-life at 0.33 mM (chymotrypsin) [h] | half-life at 0.33 mM (trypsin) [h] | EC50 (ComD1 receptor [2]) [nM]
1 | CC[C@H](C)[C@H](NC(=O)[C@H](Cc1ccccc1)NC(=O)[C@H](CC(=O)O)NC(=O)[C@H](CCCNC(=N)N)NC(=O)[C@H](Cc1ccccc1)NC(=O)[C@H](CCC(C)C)NC(=O)[C@H](CCCCN)NC(=O)[C@H](CO)NC(=O)[C@H](CC(C)C)NC(=O)[C@H](CCCNC(=N)N)NC(=O)[C@H](CCSC)NC(=O)[C@H](C)N)C(=O)N[C@@H](CC(C)C)C(=O)N[C@@H](CCC(N)=O)C(=O)N[C@@H](CCCNC(=N)N)C(=O)N[C@@H](CCCCN)C(=O)N[C@@H](CCCCN)C(=O)O [CSP1-E1A/F7HLeu] (H-AMRLSK[hLeu]FRDFILQRKK-OH) | 72 | – | – | –
2 | CSCC[C@H](NC(=O)[C@H](C)N)C(=O)N[C@@H](CCCNC(=N)N)C(=O)N[C@@H](CC(C)C)C(=O)N[C@@H](CO)C(=O)N[C@@H](CCCCN)C(=O)N[C@@H](CC1CCCCC1)C(=O)N[C@@H](Cc1ccccc1)C(=O)N[C@@H](CCCNC(=N)N)C(=O)N[C@@H](CC(=O)O)C(=O)N[C@@H](Cc1ccccc1)C(=O)N[C@@H](CCC(C)C)C(=O)N[C@@H](CC(C)C)C(=O)N[C@@H](CCC(N)=O)C(=O)N[C@@H](CCCNC(=N)N)C(=O)N[C@@H](CCCCN)C(=O)N[C@@H](CCCCN)C(=O)O [CSP1-E1A/F7Cha/I12HLeu] (H-AMRLSK[Cha]FRDF[hLeu]LQRKK-OH) | 57 | – | – | –
3 | CC[C@H](C)[C@H](NC(=O)[C@H](Cc1ccccc1)NC(=O)[C@H](CC(=O)O)NC(=O)[C@H](CCCNC(=N)N)NC(=O)[C@H](Cc1ccccc1)NC(=O)[C@H](CC1CCCCC1)NC(=O)[C@H](CCCCN)NC(=O)[C@H](CO)NC(=O)[C@H](CC(C)C)NC(=O)[C@H](CCCNC(=N)N)NC(=O)[C@H](CCSC)NC(=O)[C@H](C)N)C(=O)N[C@@H](CC(C)C)C(=O)N[C@@H](CCC(N)=O)C(=O)N[C@@H](CCCNC(=N)N)C(=O)N[C@@H](CCCCN)C(=O)N[C@@H](CCCCN)C(=O)O [CSP1-E1A/F7Cha] (H-AMRLSK[Cha]FRDFILQRKK-OH) | 36 | 4 | 4 | –
4 | CSCC[C@H](NC(=O)[C@H](C)N)C(=O)N[C@@H](CCCNC(=N)N)C(=O)N[C@@H](CC(C)C)C(=O)N[C@@H](CO)C(=O)N[C@@H](CCCCN)C(=O)N[C@@H](CC1CCCCC1)C(=O)N[C@@H](Cc1ccccc1)C(=O)N[C@@H](CCCNC(=N)N)C(=O)N[C@@H](CC(=O)O)C(=O)N[C@@H](Cc1ccccc1)C(=O)N[C@@H](CC1CCCCC1)C(=O)N[C@@H](CC(C)C)C(=O)N[C@@H](CCC(N)=O)C(=O)N[C@@H](CCCNC(=N)N)C(=O)N[C@@H](CCCCN)C(=O)N[C@@H](CCCCN)C(=O)O [CSP1-E1A/F7Cha/I12Cha] (H-AMRLSK[Cha]FRDF[Cha]LQRKK-OH) | 72 | – | – | –
5 | CC[C@H](C)[C@H](NC(=O)[C@H](Cc1ccccc1)NC(=O)[C@H](CC(=O)O)NC(=O)[C@H](CCCNC(=N)N)NC(=O)[C@H](Cc1ccccc1)NC(=O)[C@H](Cc1ccccc1)NC(=O)[C@H](CCCCN)NC(=O)[C@H](CO)NC(=O)[C@H](CC(C)C)NC(=O)[C@H](CCCNC(=N)N)NC(=O)[C@H](CCSC)NC(=O)[C@@H](N)CCC(=O)O)C(=O)N[C@@H](CC(C)C)C(=O)N[C@@H](CCC(N)=O)C(=O)N[C@@H](CCCNC(=N)N)C(=O)N[C@@H](CCCCN)C(=O)N[C@@H](CCCCN)C(=O)O [CSP1, reference compound] | – | 1 | 0.5 | –
6 | CSCC[C@H](NC(=O)[C@@H](N)CCC(=O)O)C(=O)N[C@@H](CCCNC(=N)N)C(=O)N[C@@H](CC(C)C)C(=O)N[C@@H](CO)C(=O)N[C@@H](CCCCN)C(=O)N[C@@H](CC1CCCCC1)C(=O)N[C@@H](Cc1ccccc1)C(=O)N[C@@H](CCCNC(=N)N)C(=O)N[C@@H](CC(=O)O)C(=O)N[C@@H](Cc1ccccc1)C(=O)N[C@@H](CC1CCCCC1)C(=O)N[C@@H](CC(C)C)C(=O)N[C@@H](CCC(N)=O)C(=O)N[C@@H](CCCNC(=N)N)C(=O)N[C@@H](CCCCN)C(=O)N[C@@H](CCCCN)C(=O)O [CSP1-F7Cha/I12Cha] (H-EMRLSK[Cha]FRDF[Cha]LQRKK-OH) | – | 6 | 3 | < 1
